# pIC50: −log10 of the molar value.
# Key:
# [1] = Selectivity index, ratio of CC50 for human HepG2.2.15 cells to IC50 for HBV infected in human HepG2.2.15 cells assessed as inhibition of hepatitis B e antigen secretion; type: functional
# [2] = Selectivity index, ratio of CC50 for human HepG2.2.15 cells to IC50 for HBV infected in human HepG2.2.15 cells assessed as inhibition of hepatitis B surface antigen secretion; type: functional
# [3] = Cytotoxicity against human HepG2.2.15 cells by MTT assay; type: cell-based, HepG2 2.2.15
# [4] = tested on: Hepatitis B virus; test: Antiviral activity against HBV infected in human HepG2.2.15 cells assessed as inhibition of hepatitis B e antigen secretion by ELISA; type: functional, organism-based; conditions: HepG2 2.2.15
# [5] = Selectivity index, ratio of CC50 for human HepG2.2.15 cells to IC50 for HBV infected in human HepG2.2.15 cells assessed as inhibition of DNA replication; type: functional
# [6] = tested on: Hepatitis B virus; test: Antiviral activity against HBV infected in human HepG2.2.15 cells assessed as inhibition of hepatitis B surface antigen secretion by ELISA; type: functional, organism-based; conditions: HepG2 2.2.15
# [7] = tested on: Hepatitis B virus; test: Antiviral activity against HBV infected in human HepG2.2.15 cells assessed as inhibition of DNA replication; type: functional, organism-based; conditions: HepG2 2.2.15
# [8] = Octanol-water partition coefficient, log P of the compound at 30 degC by HPLC analysis; type: physicochemical
# Outline: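 Shake-flask method: solutes equilibrated between octanol and water. Compound concentration in the octanol phase determined by HPLC. LogP determined at 30 °C.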
smiles,measurement,setting,value
C=C1CC[C@@H]2[C@](C)(COC(C)=O)[C@H](OC(C)=O)CC[C@@]2(C)[C@@H]1C/C=C1\C=COC1=O,Ratio CC50/IC50,[1],1.1
same,Ratio CC50/IC50,[2],1.2
same,CC50,[3],297 µM
same,pIC50,[4],3.59
same,Ratio CC50/IC50,[5],7.6
same,pIC50,[6],3.60
same,pIC50,[7],4.40
C=C1CC[C@@H]2[C@](C)(CO)[C@H](OC(=O)c3cccs3)CC[C@@]2(C)[C@@H]1C/C=C1\C=COC1=O,Ratio CC50/IC50,[2],6.2
same,CC50,[3],257 µM
same,pIC50,[4],< 2.66
same,Ratio CC50/IC50,[5],31.8
same,pIC50,[6],4.39
same,pIC50,[7],5.09
C=C1CC[C@@H]2[C@](C)(CO)[C@H](OC(=O)c3cccnc3)CC[C@@]2(C)[C@@H]1C/C=C1\C=COC1=O,Ratio CC50/IC50,[2],1.3
same,CC50,[3],337 µM
same,pIC50,[4],3.15
same,Ratio CC50/IC50,[5],8.8
same,pIC50,[6],3.58
same,pIC50,[7],4.42
C=C1CC[C@@H]2[C@](C)(COC(=O)c3cccnc3OC)[C@H](O)CC[C@@]2(C)[C@@H]1/C=C/C1=CCOC1=O,Ratio CC50/IC50,[1],6.2
same,CC50,[3],1340 µM
same,pIC50,[4],3.66
same,pIC50,[6],< 2.64
same,pIC50,[7],< 3.23
C=C1CC[C@@H]2[C@](C)(COC(=O)c3cccs3)[C@H](O)CC[C@@]2(C)[C@@H]1/C=C/C1=CCOC1=O,Ratio CC50/IC50,[1],19.1
same,Ratio CC50/IC50,[2],3.4
same,CC50,[3],557 µM
same,pIC50,[4],4.53
same,Ratio CC50/IC50,[5],25.2
same,pIC50,[6],3.79
same,pIC50,[7],4.66
C=C1CC[C@@H]2[C@](C)(COC(=O)c3ccccc3C(=O)O)[C@H](OC(=O)c3ccccc3C(=O)O)CC[C@@]2(C)[C@@H]1C/C=C1\C=COC1=O,Ratio CC50/IC50,[1],>9.4
same,CC50,[3],> 2040 µM
same,pIC50,[4],3.66
same,Ratio CC50/IC50,[5],>92.8
same,pIC50,[7],4.66
C=C1CC[C@@H]2[C@](C)(COC(=O)c3cccs3)[C@H](O)CC[C@@]2(C)[C@@H]1C/C=C1\C=COC1=O,Ratio CC50/IC50,[1],125
same,Ratio CC50/IC50,[2],20.3
same,CC50,[3],2470 µM
same,pIC50,[4],4.71
same,Ratio CC50/IC50,[5],104.9
same,pIC50,[6],3.92
same,pIC50,[7],4.63
C[C@]1(CO)[C@H]2CC[C@@]3(CO3)[C@@H](/C=C/C3=CCOC3=O)[C@]2(C)CC[C@H]1O,Ratio CC50/IC50,[2],1.4
same,CC50,[3],1840 µM
same,Ratio CC50/IC50,[5],23.6
same,pIC50,[6],2.89
same,pIC50,[7],4.11
C=C1CC[C@@H]2[C@](C)(COC(=O)c3ccco3)[C@H](O)CC[C@@]2(C)[C@@H]1/C=C/C1=CCOC1=O,Ratio CC50/IC50,[1],1.2
same,Ratio CC50/IC50,[2],4.6
same,CC50,[3],92 µM
same,pIC50,[4],4.11
same,Ratio CC50/IC50,[5],9.9
same,pIC50,[6],4.72
same,pIC50,[7],5.03
C=C1CC[C@@H]2[C@](C)(COC(=O)c3cccs3)[C@H](OC(=O)c3cccs3)CC[C@@]2(C)[C@@H]1/C=C/C1=CCOC1=O,Ratio CC50/IC50,[1],>1.8
same,Ratio CC50/IC50,[2],>1
same,CC50,[3],> 1540 µM
same,pIC50,[4],3.09
same,Ratio CC50/IC50,[5],>8.3
same,pIC50,[6],2.84
same,pIC50,[7],3.73
C=C1CC[C@@H]2[C@](C)(COC(=O)/C=C/c3ccccc3)[C@H](O)CC[C@@]2(C)[C@@H]1/C=C/C1=CCOC1=O,Ratio CC50/IC50,[1],6.3
same,Ratio CC50/IC50,[2],10.2
same,CC50,[3],183 µM
same,pIC50,[4],4.54
same,Ratio CC50/IC50,[5],15.5
same,pIC50,[6],4.74
same,pIC50,[7],4.84
C=C1CC[C@@H]2[C@](C)(CO)[C@H](O)CC[C@@]2(C)[C@@H]1/C=C/C1=CC(CO)(CO)OC1=O,Ratio CC50/IC50,[1],1.1
same,Ratio CC50/IC50,[2],13
same,CC50,[3],954 µM
same,pIC50,[4],3.07
same,Ratio CC50/IC50,[5],6.2
same,pIC50,[6],4.13
same,pIC50,[7],3.81
C[C@H](Cn1cnc2c(N)ncnc21)OCP(=O)(O)O [TENOFOVIR ANHYDROUS],Ratio CC50/IC50,[1],>1.4
same,Ratio CC50/IC50,[2],>1.2
same,CC50,[3],> 1720 µM
same,Ratio CC50/IC50,[5],>2417.3
same,pIC50,[6],2.86
same,pIC50,[7],6.15
C=C1CC[C@@H]2[C@](C)(COC(=O)c3cccnc3)[C@H](O)CC[C@@]2(C)[C@@H]1/C=C/C1=CCOC1=O,Ratio CC50/IC50,[1],1.8
same,Ratio CC50/IC50,[2],2.8
same,CC50,[3],113 µM
same,pIC50,[4],4.20
same,Ratio CC50/IC50,[5],5.1
same,pIC50,[6],4.40
same,pIC50,[7],4.66
C=C1CC[C@H]2[C@@](C)(CCC(=O)[C@@]2(C)C=O)[C@@H]1C/C=C1\C=COC1=O,Ratio CC50/IC50,[2],1.9
same,CC50,[3],964 µM
same,Ratio CC50/IC50,[5],5.7
same,pIC50,[6],3.29
same,pIC50,[7],3.77
C=C1CC[C@@H]2[C@](C)(CO)[C@H](O)CC[C@@]2(C)[C@@H]1C/C=C1/C(=O)OC[C@H]1O [ANDROGRAPHOLIDE],logP,[8]; read-out: logP,0.52
same,CC50,[3],198 µM
same,Ratio CC50/IC50,[5],3.7
same,pIC50,[7],4.27
C=C1CC[C@@H]2[C@](C)(COC(=O)c3ccccc3C(=O)O)[C@H](O)CC[C@@]2(C)[C@@H]1C/C=C1\C=COC1=O,Ratio CC50/IC50,[1],1.5
same,CC50,[3],450 µM
same,pIC50,[4],3.53
same,Ratio CC50/IC50,[5],11.4
same,pIC50,[6],2.88
same,pIC50,[7],4.40
C=C1CC[C@@H]2[C@](C)(CO)[C@H](O)CC[C@@]2(C)[C@@H]1/C=C/C1=CCOC1=O,logP,[8],1.44
same,CC50,[3],197 µM
same,Ratio CC50/IC50,[5],8.7
same,pIC50,[7],4.65
C=C1CC[C@@H]2[C@](C)(CO)[C@H](OC(C)=O)CC[C@@]2(C)[C@@H]1C/C=C1\C=COC1=O,Ratio CC50/IC50,[1],3.6
same,Ratio CC50/IC50,[2],2.7
same,CC50,[3],872 µM
same,pIC50,[4],3.62
same,Ratio CC50/IC50,[5],19.6
same,pIC50,[6],3.50
same,pIC50,[7],4.35
C=C1CC[C@@H]2[C@](C)(COC(=O)c3cc(=O)c4ccccc4o3)[C@H](O)CC[C@@]2(C)[C@@H]1/C=C/C1=CCOC1=O,Ratio CC50/IC50,[1],1
same,CC50,[3],171 µM
same,pIC50,[4],3.75
same,Ratio CC50/IC50,[5],4.7
same,pIC50,[7],4.44
C=C1CC[C@@H]2[C@](C)(COC(=O)/C=C/c3cccc(Cl)c3)[C@H](O)CC[C@@]2(C)[C@@H]1/C=C/C1=CCOC1=O,Ratio CC50/IC50,[1],2.5
same,CC50,[3],147 µM
same,pIC50,[4],4.22
same,pIC50,[6],3.68
same,pIC50,[7],3.87
C=C1CC[C@@H]2[C@](C)(CO)[C@H](OC(=O)/C=C/c3ccccc3)CC[C@@]2(C)[C@@H]1C/C=C1\C=COC1=O,CC50,[3],179 µM
same,pIC50,[4],2.93
same,Ratio CC50/IC50,[5],5.8
same,pIC50,[6],3.33
same,pIC50,[7],4.51
C=C1CC[C@@H]2[C@](C)(C=O)[C@H](O)CC[C@@]2(C)[C@@H]1/C=C/C1=CCOC1=O,CC50,[3],122 µM
same,pIC50,[4],2.71
same,Ratio CC50/IC50,[5],9.1
same,pIC50,[6],2.74
same,pIC50,[7],4.87
C=C1CC[C@@H]2[C@](C)(COC(=O)CCCC)[C@H](O)CC[C@@]2(C)[C@@H]1C/C=C1\C=COC1=O,CC50,[3],225 µM
same,pIC50,[4],2.65
same,Ratio CC50/IC50,[5],3.2
same,pIC50,[6],3.25
same,pIC50,[7],4.16
C=C1CC[C@@H]2[C@](C)(COC(C)=O)[C@H](O)CC[C@@]2(C)[C@@H]1C/C=C1\C=COC1=O,Ratio CC50/IC50,[1],1.1
same,Ratio CC50/IC50,[2],1.2
same,CC50,[3],334 µM
same,pIC50,[4],3.54
same,Ratio CC50/IC50,[5],7.6
same,pIC50,[6],3.55
same,pIC50,[7],4.36
C=C1CC[C@@H]2[C@](C)(COC(=O)c3cccs3)[C@H](OC(=O)c3cccs3)CC[C@@]2(C)[C@@H]1C/C=C1\C=COC1=O,Ratio CC50/IC50,[1],1.1
same,CC50,[3],1370 µM
same,pIC50,[4],2.91
same,pIC50,[6],2.78

# Source: ChEMBL document CHEMBL3259753, “Synthesis, structure-activity relationships and biological evaluation of dehydroandrographolide and andrographolide derivatives as novel anti-hepatitis B virus agents” (Bioorg Med Chem Lett, 2014)
